Measurements: ChEMBL document CHEMBL6127097, “Structure-Guided Discovery of cis-Hexahydro-pyrido-oxazinones as Reversible, Drug-like Monoacylglycerol Lipase Inhibitors” (J Med Chem, 2024)
Activity calls are given as the source filed them. The rule behind the calls is not given here.

Key:
[1] = Half-life in Wistar rat at 10 mg/kg, ip […] by LC-MS/MS analysis; type: ADME, organism-based; settings: in vivo
Outline: (§1)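 Male Wistar rats, single dose. i.v. in NMP/0.9% NaCl 30:70; p.o. and i.p. in NMP/HPMC/diisooctyl sulfosuccinate 10:90; 3 per i.v./p.o. group, 6 i.p. K2EDTA plasma sampled 0.083–7 h, plus 24 h for i.v./p.o.; brain and CSF at 1, 2, 7 h (i.p. only). LC-MS/MS, noncompartmental analysis.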

[2] = Average drug concentration in mouse plasma at 30 mg/kg, ip measured after 2 hrs; type: ADME, organism-based; settings: read-out: Cave
Outline: (§2)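 In a time course, mice were injected i.p. with 30 mg/kg in NaCl/DMSO/Tween 80 (80/10/10). Average plasma levels were determined at the stated time points over 24 h.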

[3] = Ratio of drug concentration in Wistar rat CSF to plasma at 10 mg/kg, ip measured upto 7 hrs by LC-MS/MS analysis; type: ADME, organism-based; outline: as §1
[4] = Average drug concentration in mouse plasma at 30 mg/kg, ip measured after 8 hrs; type: ADME, organism-based; settings: in vivo; outline: as §2
[5] = AUClast in Wistar rat at 5 mg/kg, po measured upto 24 hrs by LC-MS/MS analysis; type: ADME, organism-based; settings: in vivo
Outline: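 Male Wistar rats (N = 3 per group) received a single dose. The i.v. dose was 1 mg/kg in NMP/0.9% NaCl 30:70. The p.o. dose was 5 mg/kg in NMP/HPMC/diisooctyl sulfosuccinate 10:90. Blood was taken into K2EDTA from 0.083 (i.v.) or 0.25 h to 24 h. Plasma was assayed by LC-MS/MS and analysed non-compartmentally.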

[6] = Clearance in mouse hepatocytes assessed per 10 million cells; type: ADME, cell-based, Hepatocyte; settings: read-out: CLH
[7] = biological target: T1, Monoglyceride lipase (Mus musculus, UniProt O35678); experiment: Inhibition of mouse MAGL using native substrate by Rapidfire MS assay
T1 sequence (O35678 whole entry): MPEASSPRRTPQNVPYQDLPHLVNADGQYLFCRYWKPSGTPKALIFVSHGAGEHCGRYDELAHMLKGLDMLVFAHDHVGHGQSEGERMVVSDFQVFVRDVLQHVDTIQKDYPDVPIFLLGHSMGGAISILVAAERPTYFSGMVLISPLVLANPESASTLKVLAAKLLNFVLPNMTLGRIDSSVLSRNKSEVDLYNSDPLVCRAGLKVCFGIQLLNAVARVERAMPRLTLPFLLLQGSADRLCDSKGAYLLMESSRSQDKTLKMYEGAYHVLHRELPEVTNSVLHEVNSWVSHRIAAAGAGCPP

[8] = Chemical stability at pH 4 incubated for 2 hrs; type: physicochemical; settings: buffer, pH 4, 2 h
Outline: (§3)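 Compound was held in aqueous buffer at the stated pH for 2 h at 37 °C.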

[9] = Chemical stability at pH 10 incubated for 2 hrs; type: physicochemical; settings: buffer, pH 10, 2 h; outline: as §3
[10] = system: LLC-PK1; experiment: Substrate activity at mouse P-gp expressed in LLC-PK1 cells assessed as efflux ratio incubated for 3 hrs; type: cell-based
Outline: (§4)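 LLC-PK1 porcine kidney cells transfected with human or mouse P-gp, grown as polarized monolayers on filter plates. Compound is dosed apically or basolaterally and transport followed 3 h at 37 °C. Efflux ratio comes from unidirectional Papp; 1 µM zosuquidar defines permeability without P-gp.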

[11] = system: Mus musculus; experiment: Upregulation of brain 2-AG level in mouse at 30 mg/kg, ip measured after 8 to 24 hrs; type: functional, organism-based; settings: time 8-24 hrs
Outline: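 Male-unspecified mice received a single i.p. dose of 30 mg/kg. The vehicle was NaCl/DMSO/TW80 (80/10/10): the drug was dissolved in equal parts DMSO and TW80, then diluted with 8 parts normal saline. Brain 2-AG levels were followed over 24 h after dosing and measured by LC/MS in brain extracts.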

[12] = biological target: T2, Monoglyceride lipase (Mus musculus) (UniProt O35678); experiment: In vivo receptor occupancy at MAGL receptor in mouse at 10 mg/kg, ip measured after 4 hrs; type: functional, organism-based
T2 sequence (whole entry): T1 sequence (O35678 whole entry)

[13] = system: Mus musculus; experiment: Antiinflammatory activity in LPS-induced CD-1 mouse neuroinflammation model assessed as decrease in peripheral tissue IL-1beta mRNA expression at 30 mg/kg, ip measured after 6 hrs by qRT-PCR analysis; type: functional, organism-based
Outline: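 CD-1 mice were dosed with NaCl + vehicle, LPS (5 mg/kg) + vehicle, or LPS + inhibitor at 30 mg/kg i.p. (vehicle NaCl/DMSO/Tween 80, 80/10/10). They were sacrificed 6 h post-compound. LCN2 and IL1b mRNA in peripheral tissue were measured by droplet digital qRT-PCR.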

[14] = system: LLC-PK1; experiment: Substrate activity at human P-gp expressed in LLC-PK1 cells assessed as efflux ratio incubated for 3 hrs; type: cell-based; outline: as §4
[15] = biological target: T2, Monoglyceride lipase (Mus musculus); experiment: In vivo receptor occupancy at MAGL receptor in mouse at 30 mg/kg, ip measured after 4 hrs; type: functional, organism-based
[16] = biological target: T2, Monoglyceride lipase (Mus musculus); experiment: In vivo receptor occupancy at MAGL receptor in mouse at 30 mg/kg, ip measured after 2 hrs; type: functional, organism-based
Outline: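 Mice dosed 30 mg/kg i.p. in NaCl/DMSO/TW80 (80/10/10). Brain proteome was prepared at set time points over 24 h and MAGL occupancy read by activity-based protein profiling.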

| SMILES | half-life [1] | concentration at 2 h [2] | Kp at 7 h [3] | Cave [4] | AUC(0-t) at 24 h [5] | hepatocyte CLint [6] | IC50 [7] | Stability [8] | Stability [9] | Ratio [10] | Activity [11] | Activity [12] | Activity [13] | Ratio [14] | Activity [15] | Activity [16] |
| --- | --- | --- | --- | --- | --- | --- | --- | --- | --- | --- | --- | --- | --- | --- | --- | --- |
| O=C1CO[C@H]2CCN(C(=O)N3CCC(Cc4ccc(C(F)(F)F)cc4)CC3)C[C@H]2N1 [listing 1 of 2 here] | 2.7 h | 42 µM | 0.017 | 21.089 µM | 19100 ng·h/mL | 8.9 µL/min/1e6 cells | 91 nM | Stable | Stable |  |  |  |  |  |  |  |
| O=C1CO[C@H]2CCN(C(=O)N3CCC(Cc4ccc(C(F)(F)F)cc4)CC3)C[C@H]2N1 [listing 2 of 2 here] |  |  |  |  |  |  |  |  |  | 4 | inactive | 79% | inactive | 2.4 | 93% | 96% |
